Source: ChEMBL document CHEMBL1122815, “Synthesis and hypoglycemic activity of N-alkylated hydrazonopropionic acids” (J Med Chem, 1985)

Test system: Cavia porcellus
Test: Hypoglycemic activity at a dose of 20 mg/kg administered intraperitoneally
Format: functional
Conditions: dose 50 mg/kg; route intraperitoneal; in the assay text read “50 mg/kg” for “20 mg/kg”
How it was run: (§1)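 Guinea pigs fasted from about 20 h before and throughout the study, with free access to water; six animals per dose group. Compound was given ip as a neutral solution, and a parallel control group received physiological NaCl ip. Ear-vein blood (10 μL) was taken before dosing and then hourly to 6 h. Glucose was measured by hexokinase on the hemolysate. The effect was calculated as the % difference of the lowest glucose relative to the initial value. U-test, p ≤ 0.05.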

Which “Decrease in blood glucose” value does the source give for CCCCCCCCCN/N=C(\C)C(=O)O here?
The value was 25%.

Test system: Cavia porcellus
Test: Hypoglycemic activity was given as differences between the mean changes in blood glucose concentration in control group and the treated group after a dose of 25 mg/kg, ip
Format: functional
Conditions: route intraperitoneal
How it was run: as §1

Which “Decrease in blood glucose” value does the source give for C/C(=C\CN/N=C(\C)C(=O)O)c1ccccc1 here?
The value was 20%.

For C/C(=N\NC/C=C/c1ccccc1)C(=O)[O-].[Na+], which “Decrease in blood glucose” value is on record?
Its value is 15%.

Which “Decrease in blood glucose” value does the source give for C/C(=N\NCCCCc1ccccc1)C(=O)[O-].[Na+] here?
The value was 34%.

With CCCCCC(C)N/N=C(\C)C(=O)O (centres undefined) as the compound, how does the “Decrease in blood glucose” value read?
The value was 45%.

For CCCN/N=C(\C)C(=O)O, which “Decrease in blood glucose” value is on record?
The value was 24%.

With CCOC(=O)/C(C)=N/NCCc1ccccc1 as the compound, how does the “Decrease in blood glucose” value read?
Its value is 14%.

For CC/C=C/CCN/N=C(\C)C(=O)O, which “Decrease in blood glucose” value is on record?
The value was 82%.

For CCCCCCCN/N=C(\C)C(=O)O, which “Decrease in blood glucose” value is on record?
Its value is 70%.

For C/C(=N\NCCCC1CCCCC1)C(=O)[O-].[Na+], which “Decrease in blood glucose” value is on record?
The value was 13%.

With CCCCCCN/N=C(\C)C(=O)O as the compound, how does the “Decrease in blood glucose” value read?
Its value is 72%.

For C/C(=N\NCCc1ccc(C)cc1)C(=O)O, which “Decrease in blood glucose” value is on record?
Its value is 8%.

For C=CCCCCN/N=C(\C)C(=O)[O-].[Na+], which “Decrease in blood glucose” value is on record?
Its value is 60%.

Which “Decrease in blood glucose” value does the source give for CCCCN/N=C(\C)C(=O)O here?
Its value is 41%.

Which “Decrease in blood glucose” value does the source give for C/C(=N\NC/C=C/c1cccc(Cl)c1)C(=O)O here?
Its value is 14%.

For C/C(=N\NCCc1cccc(C)c1)C(=O)[O-].[Na+], which “Decrease in blood glucose” value is on record?
Its value is 24%.

For C/C(=N\NCC/C=C/c1ccccc1)C(=O)O, which “Decrease in blood glucose” value is on record?
The value was 15%.

For C/C(=N\NCCc1ccccc1)C(=O)O, which “Decrease in blood glucose” value is on record?
Its value is 40%.

Which “Decrease in blood glucose” value does the source give for N=C(N)NC(=N)NCCc1ccccc1 [PHENFORMIN] here?
Its value is 70%.

Which “Decrease in blood glucose” value does the source give for CCCOCCCCN/N=C(\C)C(=O)O here?
The value was 22%.

With C/C(=N\NC/C=C/c1cccc(C)c1)C(=O)O as the compound, how does the “Decrease in blood glucose” value read?
The value was 22%.

Which “Decrease in blood glucose” value does the source give for CCCCCN/N=C(\C)C(=O)[O-].[Na+] here?
The value was 45%.

With CCC/C=C/CN/N=C(\C)C(=O)O as the compound, how does the “Decrease in blood glucose” value read?
Its value is 43%.

Which “Decrease in blood glucose” value does the source give for CCCCCCCCN/N=C(\C)C(=O)O here?
The value was 69%.

For C/C(=N\NC/C=C/c1ccc(Cl)cc1)C(=O)O, which “Decrease in blood glucose” value is on record?
Its value is 9%.

Which “Decrease in blood glucose” value does the source give for C/C(=N\NCc1ccccc1)C(=O)O here?
The value was 7%.

Which “Decrease in blood glucose” value does the source give for C/C(=N\NCCOc1ccccc1)C(=O)O here?
Its value is 22%.

Which “Decrease in blood glucose” value does the source give for COc1ccc(CCN/N=C(\C)C(=O)O)cc1 here?
Its value is 7%.

For C/C(=N\NCCc1ccc(Cl)cc1)C(=O)O, which “Decrease in blood glucose” value is on record?
Its value is 11%.

For CCC(C)CCCN/N=C(\C)C(=O)O (centres undefined), which “Decrease in blood glucose” value is on record?
Its value is 41%.

Which “Decrease in blood glucose” value does the source give for C/C(=N\NCCCC1CCCC1)C(=O)O here?
Its value is 68%.

For C/C(=N\NCCc1ccc(F)cc1)C(=O)O, which “Decrease in blood glucose” value is on record?
Its value is 21%.

With COCCCCCCN/N=C(\C)C(=O)O as the compound, how does the “Decrease in blood glucose” value read?
Its value is 22%.

For C/C(=N\NCCC1CCCCC1)C(=O)O, which “Decrease in blood glucose” value is on record?
The value was 48%.

Test system: Cavia porcellus
Test: Hypoglycemic activity was given as differences between the mean changes in blood glucose concentration in control group and the treated group after a dose of 50 mg/kg, ip
Format: functional
Conditions: route intraperitoneal
How it was run: as §1

For C/C(=N\NCCc1cccc(C(F)(F)F)c1)C(=O)O, which “Decrease in blood glucose” value is on record?
The value was 13%.

Which “Decrease in blood glucose” value does the source give for C/C(=N\NCCc1ccccc1)C(N)=O here?
Its value is 15%.

For C/C(=N\NCC(C)c1ccccc1)C(=O)[O-].[Na+] (centres undefined), which “Decrease in blood glucose” value is on record?
Its value is 15%.

Which “Decrease in blood glucose” value does the source give for C/C(=N\NCCCc1ccccc1)C(=O)[O-].[Na+] here?
Its value is 23%.

With C/C(=N\NC/C=C/c1cccc(Cl)c1)C(=O)O as the compound, how does the “Decrease in blood glucose” value read?
Its value is 6%.

Which “Decrease in blood glucose” value does the source give for C/C(=N\NC(C)Cc1ccccc1)C(=O)[O-].[Na+] (centres undefined) here?
Its value is 14%.

Which “Decrease in blood glucose” value does the source give for C/C(=N\NCC(C)Cc1ccccc1)C(=O)O (centres undefined) here?
The value was 22%.

For C/C(=N\NCCc1ccccc1C)C(=O)O, which “Decrease in blood glucose” value is on record?
The value was 14%.

Test system: not listed separately
Test: Lethal dose on oral administration to rats was determined
Format: toxicity, organism-based
Conditions: rat, in vivo

With C/C(=C/c1ccccc1)CN/N=C(\C)C(=O)O as the compound, how does the LD50 read?
Its LD50 is 680 mg/kg.

With C/C(=N\NCCC1CCCCC1)C(=O)O as the compound, how does the LD50 read?
Its LD50 is 520 mg/kg.
